# Assays:
# Type in all cases: functional
# CAKI-1 = assay: Growth inhibition of human CAKI-1 cells at 10 uM after 48 hrs by sulforhodamine B assay relative to control; conditions: CAKI-1, 48 h, read-out: GI
# Method in brief: (§1)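 NCI-60 single-dose screen at 10 μM for 48 h. Percent growth inhibition was measured by sulforhodamine B staining of cellular protein.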
# PC-3 = assay: Growth inhibition of human PC3 cells at 10 uM after 48 hrs by sulforhodamine B assay relative to control; conditions: PC-3, 48 h, read-out: GI
# Method in brief: (§2)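 NCI-60 human cancer cell line screen, single-dose pass: cells exposed to 10 μM for 48 h. Cellular protein content read out by sulforhodamine B staining, and growth inhibition expressed relative to untreated control.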
# SN12C = assay: Growth inhibition of human SN12C cells after 48 hrs by sulforhodamine B assay
# Method in brief: (§3)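 NCI-60 panel follow-up: five concentrations from 10 nM to 100 μM, 48 h exposure. Growth read by sulforhodamine B protein staining. GI50 derived from the concentration-response, with the concentration for total growth inhibition (TGI) also recorded when below 100 μM.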
# HCT-116 = assay: Growth inhibition of human HCT116 cells after 48 hrs by sulforhodamine B assay; conditions: HCT-116, 48 h
# Method in brief: (§4)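 NCI-60 panel screen. Cells were exposed for 48 h at five concentrations between 10 nM and 100 μM. Cellular protein was read by sulforhodamine B staining, and GI50 and total growth inhibition (TGI) concentrations were derived.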
# MDA-MB-468 [1] = assay: Growth inhibition of human MDA-MB-468 cells after 48 hrs by sulforhodamine B assay; conditions: MDA-MB-468, 48 h; method in brief: as §3
# UO-31 = assay: Growth inhibition of human UO31 cells after 48 hrs by sulforhodamine B assay; conditions: UO-31, 48 h
# Method in brief: (§5)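 NCI-60 panel cells treated at five concentrations from 10 nM to 100 μM for 48 h. Read-out by sulforhodamine B protein stain. GI50 and total growth inhibition (TGI, if below 100 μM) taken from the concentration-response data.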
# SK-OV-3 = assay: Growth inhibition of human SKOV3 cells after 48 hrs by sulforhodamine B assay; conditions: SK-OV-3, 48 h; method in brief: as §3
# MDA-MB-231 = assay: Growth inhibition of human MDA-MB-231 cells after 48 hrs by sulforhodamine B assay; conditions: MDA-MB-231, 48 h; method in brief: as §4
# A498 = assay: Growth inhibition of human A498 cells at 10 uM after 48 hrs by sulforhodamine B assay relative to control; conditions: A498, 48 h, read-out: GI; method in brief: as §1
# SR [2] = assay: Growth inhibition of human SR cells after 48 hrs by sulforhodamine B assay; method in brief: as §5
# NCI-H460 = assay: Growth inhibition of human NCI-H460 cells at 10 uM after 48 hrs by sulforhodamine B assay relative to control; conditions: NCI-H460, 48 h, read-out: GI; method in brief: as §2
# SR [3] = assay: Growth inhibition of human SR cells at 10 uM after 48 hrs by sulforhodamine B assay relative to control; conditions: read-out: GI
# Method in brief: (§6)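 NCI-60 human cancer cell line screen, single dose of 10 μM for 48 h. Cellular protein content read by sulforhodamine B staining; growth inhibition expressed relative to untreated control.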
# MDA-MB-435 = assay: Growth inhibition of human MDA-MB-435 cells after 48 hrs by sulforhodamine B assay; conditions: MDA-MB-435, 48 h; method in brief: as §4
# HL-60(TB) = assay: Growth inhibition of human HL-60(TB) cells after 48 hrs by sulforhodamine B assay; conditions: HL-60, 48 h
# Method in brief: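 NCI-60 human cancer cell line screen, five concentrations from 10 nM to 100 μM. Growth measured by sulforhodamine B staining of cellular protein content. GI50 derived, with TGI where reached below 100 μM.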
# SW-620 = assay: Growth inhibition of human SW620 cells after 48 hrs by sulforhodamine B assay; conditions: SW-620, 48 h; method in brief: as §5
# SK-MEL-5 = assay: Growth inhibition of human SK-MEL-5 cells at 10 uM after 48 hrs by sulforhodamine B assay relative to control; conditions: SK-MEL-5, 48 h, read-out: GI; method in brief: as §2
# SF-539 = assay: Growth inhibition of human SF539 cells after 48 hrs by sulforhodamine B assay; conditions: SF-539, 48 h; method in brief: as §3
# BT-549 = assay: Growth inhibition of human BT549 cells at 10 uM after 48 hrs by sulforhodamine B assay relative to control; conditions: BT-549, 48 h, read-out: GI; method in brief: as §1
# HOP-92 = assay: Growth inhibition of human HOP92 cells after 48 hrs by sulforhodamine B assay; conditions: HOP-92, 48 h; method in brief: as §4
# TK-10 [4] = assay: Growth inhibition of human TK10 cells at 10 uM after 48 hrs by sulforhodamine B assay relative to control; conditions: TK-10, 48 h, read-out: GI; method in brief: as §6
# UACC-257 = assay: Growth inhibition of human UACC257 cells at 10 uM after 48 hrs by sulforhodamine B assay relative to control; conditions: UACC-257, 48 h, read-out: GI; method in brief: as §6
# NCI/ADR-RES = assay: Growth inhibition of human NCI-ADR-RES cells after 48 hrs by sulforhodamine B assay; method in brief: as §3
# SF-268 [5] = assay: Growth inhibition of human SF268 cells after 48 hrs by sulforhodamine B assay; conditions: SF-268, 48 h; method in brief: as §3
# SF-268 [6] = assay: Growth inhibition of human SF268 cells at 10 uM after 48 hrs by sulforhodamine B assay relative to control; conditions: SF-268, 48 h, read-out: GI; method in brief: as §2
# MOLT-4 = assay: Growth inhibition of human MOLT4 cells after 48 hrs by sulforhodamine B assay; conditions: MOLT-4, 48 h; method in brief: as §3
# HCT-15 = assay: Growth inhibition of human HCT15 cells at 10 uM after 48 hrs by sulforhodamine B assay relative to control; conditions: HCT-15, 48 h, read-out: GI; method in brief: as §1
# SF-295 = assay: Growth inhibition of human SF295 cells after 48 hrs by sulforhodamine B assay; conditions: SF-295, 48 h; method in brief: as §3
# A549 = assay: Growth inhibition of human A549/ATCC cells at 10 uM after 48 hrs by sulforhodamine B assay relative to control; conditions: A549, 48 h, read-out: GI; method in brief: as §1
# K562 = assay: Growth inhibition of human K562 cells at 10 uM after 48 hrs by sulforhodamine B assay relative to control; conditions: K562, 48 h, read-out: GI; method in brief: as §1
# Malme-3M = assay: Growth inhibition of human MALME-3M cells at 10 uM after 48 hrs by sulforhodamine B assay relative to control; conditions: read-out: GI; method in brief: as §1
# TK-10 [7] = assay: Growth inhibition of human TK10 cells after 48 hrs by sulforhodamine B assay; conditions: TK-10, 48 h; method in brief: as §5
# MDA-MB-468 [8] = assay: Growth inhibition of human MDA-MB-468 cells at 10 uM after 48 hrs by sulforhodamine B assay relative to control; conditions: MDA-MB-468, 48 h, read-out: GI; method in brief: as §2
# SK-MEL-28 = assay: Growth inhibition of human SK-MEL-28 cells at 10 uM after 48 hrs by sulforhodamine B assay relative to control; conditions: SK-MEL-28, 48 h, read-out: GI; method in brief: as §2
# DU-145 = assay: Growth inhibition of human DU145 cells after 48 hrs by sulforhodamine B assay; conditions: DU-145, 48 h; method in brief: as §4
SMILES,inhibition of growth at 10 µM (CAKI-1),inhibition of growth at 10 µM (PC-3),GI50 (SN12C),GI50 (HCT-116),GI50 (MDA-MB-468 [1]),TGI (MDA-MB-468 [1]),GI50 (UO-31),GI50 (SK-OV-3),GI50 (MDA-MB-231),inhibition of growth at 10 µM (A498),GI50 (SR [2]),inhibition of growth at 10 µM (NCI-H460),inhibition of growth at 10 µM (SR [3]),GI50 (MDA-MB-435),GI50 (HL-60(TB)),GI50 (SW-620),inhibition of growth at 10 µM (SK-MEL-5),GI50 (SF-539),inhibition of growth at 10 µM (BT-549),GI50 (HOP-92),other results
Cc1noc(C)c1-c1cc(O)cc(C(O)c2ccccc2)c1 (stereo not given),76.2%,51.6%,3.99 µM,7.08 µM,1890 nM,40.6 µM,4580 nM,7.01 µM,3.92 µM,103%,1010 nM,32.8%,72.9%,3.48 µM,2170 nM,24.5 µM,45.8%,4.56 µM,35.3%,1020 nM,TGI (HL-60(TB)): 22.7 µM; TGI (HOP-92): 72.9 µM; inhibition of growth at 10 µM (TK-10 [4]): 87.4%; inhibition of growth at 10 µM (UACC-257): 59.6%; GI50 (NCI/ADR-RES): 6.32 µM; GI50 (SF-268 [5]): 39.3 µM; inhibition of growth at 10 µM (SF-268 [6]): 28.5%; GI50 (MOLT-4): 17.9 µM; TGI (MOLT-4): 80.7 µM; inhibition of growth at 10 µM (HCT-15): 63.3%; GI50 (SF-295): 7.31 µM; inhibition of growth at 10 µM (A549): 44.6%; inhibition of growth at 10 µM (K562): 57.9%; inhibition of growth at 10 µM (Malme-3M): 40%; GI50 (TK-10 [7]): 1080 nM; inhibition of growth at 10 µM (MDA-MB-468 [8]): 75.1%; inhibition of growth at 10 µM (SK-MEL-28): 38.8%; GI50 (DU-145): 6.95 µM
COc1ccccc1S(=O)(=O)Nc1ccc2c(c1)CN(C)C(=O)N2,78.8%,64.7%,6.8 µM,4.5 µM,1500 nM,47.9 µM,1100 nM,4.9 µM,3.5 µM,103%,3700 nM,44.2%,64%,2.6 µM,3400 nM,12 µM,59.5%,4.5 µM,-0.7%,1200 nM,TGI (HOP-92): 70.8 µM; inhibition of growth at 10 µM (TK-10 [4]): 82.7%; inhibition of growth at 10 µM (UACC-257): 66.2%; GI50 (NCI/ADR-RES): 17.4 µM; GI50 (SF-268 [5]): 28.8 µM; inhibition of growth at 10 µM (SF-268 [6]): 27.1%; GI50 (MOLT-4): 10.5 µM; inhibition of growth at 10 µM (HCT-15): 59.2%; GI50 (SF-295): 13.5 µM; inhibition of growth at 10 µM (A549): 49.5%; inhibition of growth at 10 µM (K562): 71.4%; inhibition of growth at 10 µM (Malme-3M): 67.8%; GI50 (TK-10 [7]): 1600 nM; TGI (TK-10 [7]): 58.9 µM; inhibition of growth at 10 µM (MDA-MB-468 [8]): 78.9%; inhibition of growth at 10 µM (SK-MEL-28): 51.1%; GI50 (DU-145): 28.8 µM

# — ChEMBL document CHEMBL4118192, “BET bromodomain ligands: Probing the WPF shelf to improve BRD4 bromodomain affinity and metabolic stability” (Bioorg Med Chem, 2018)
